MT1-MMP txn act – MT1-MMP promoter reporter activation – cell-based, luciferase luminescence, primary screen | activation factor at 10 µM | HT1080 MT1-MMP promoter luciferase reporter, overnight; active compounds read high | 86,000 tested, 0.16% active;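 active means activation factor of at least 2 for MT1-MMP transcription at 10 µM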
HEK293 NFkB inh – inhibitors of PMA/ionomycin-induced NF-kB reporter, primary screen, antigen receptor NF-kB inhibitor project, cell-based, HEK-293 luciferase reporter, luminescence. HEK-293 NF-kB luciferase reporter. inhibition, % at 3 µM. 62,000 tested, 0.21% active. AID 465, 2006;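 active means inhibition above the mean of all tested compounds plus 3 SD, cut at about 40% in these data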;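 further: 0% = stimulated DMSO wells and 100% = 10 µM reference inhibitor 5653914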
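Material: HEK-293 cells with stable firefly luciferase reporter driven by four HIV NF-kB elements / Also added: PMA plus ionomycin mix as NF-kB-activating stimulus / Compound dosing: 3 µM once, 0.30% DMSO / Times: 1 h pretreatment, 16 h stimulation, 37 °C / Signal: luminescence / Evaluation: per-plate % inhibition versus controls / Benchmarks: DMSO and 10 µM reference inhibitor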
Jurkat viability – cytotoxicity toward Jurkat T cells, primary screen, cytotoxicity control, cell-based, Jurkat E6.1, 60K MLSMR library; 56,000 tested, 1.2% active; Jurkat E6.1 viability, ATP luminescence, 48 h; inhibition, % at 4 µM;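 active means inhibition above the mean inhibition of all tested compounds plus 3 SD, cut at about 28% in these data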
RORa activator – activators of orphan receptor RORA, primary screen, cell-based, luminescence; Nuclear receptor ROR-alpha (Homo sapiens), P35398; CHO-K1 Gal4-RORA LBD luciferase reporter; percent increase over mock-subtracted basal signal; activation, % at 10 µM; 65,000 tested, 1.5% active; AID 560, 2006;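 active means activation above the mean of all tested compounds plus 3 SD, cut at about 49% in these data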;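 further: 0% = DMSO-treated RORA cells and 100% = added signal equal to DMSO minus mock-transfected cells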
SF1 activator – activators of human SF-1, primary screen, cell-based, CHO-K1, Gal4-SF-1 LBD, luciferase luminescence; activation, % at 10 µM; Steroidogenic factor 1 (Homo sapiens), Q13285; AID 522, 2006; CHO-K1 Gal4-SF-1 LBD luciferase reporter; % increase over DMSO SF-1-specific signal; 65,000 tested, 1.9% active;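 active means activation above the mean activation of all tested compounds plus 3 SD, cut at about 50% in these data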
Target sequence (Q13285 whole entry, looked up, the tested form may be a part): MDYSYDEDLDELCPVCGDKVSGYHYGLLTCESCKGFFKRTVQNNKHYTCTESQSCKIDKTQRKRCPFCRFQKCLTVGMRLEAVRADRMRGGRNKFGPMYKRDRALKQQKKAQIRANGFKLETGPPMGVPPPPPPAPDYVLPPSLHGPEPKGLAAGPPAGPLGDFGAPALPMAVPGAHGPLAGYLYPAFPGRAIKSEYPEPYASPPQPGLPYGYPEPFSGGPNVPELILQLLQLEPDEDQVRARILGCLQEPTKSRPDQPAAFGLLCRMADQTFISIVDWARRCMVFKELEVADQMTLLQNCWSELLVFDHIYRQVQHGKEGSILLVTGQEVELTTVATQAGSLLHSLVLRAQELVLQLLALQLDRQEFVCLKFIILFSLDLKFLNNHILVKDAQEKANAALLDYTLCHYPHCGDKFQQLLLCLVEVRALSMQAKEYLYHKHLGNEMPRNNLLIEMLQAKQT
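Test system: CHO-K1 cells with Gal4–hSF-1 LBD chimera plus Gal4-driven luciferase; Input: 4,000 cells/well; Compound: 10 µM only; Times: 20 h compound treatment, 37 °C; Measured by: steady-glow luciferase luminescence, read after 15 min reagent incubation; Measure: percent activation versus DMSO; Control set: DMSO and mock-transfected background; Replicates: one test per compound.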
* = called active by the depositor; / = not tested or not shown. In the library only some 2.8% were active in any assay of this set; here they are far more common.

SMILES	MT1-MMP txn act	HEK293 NFkB inh	Jurkat viability	RORa activator	SF1 activator
Cc1cc(NC(=O)CSc2nnc(CNc3cccc(C(F)(F)F)c3)n2Cc2ccco2)no1	0.9	24	12	0	2
CCOC(=O)c1cc(OC(=O)c2ccccc2OC)n(-c2ccccc2)n1	1.1	/	/	/	/
Cc1cccc(OCC(=O)Nc2nnn(C)n2)c1C	1.1	/	/	/	/
Cc1nn(-c2ccccc2)c(Cl)c1C1C(C#N)=C(N)Oc2c1c(C)nn2-c1ccccc1 (centres undefined)	1.2	/	/	/	/
O=C(Nc1nc(-c2ccc(S(=O)(=O)N3CCCC3)cc2)cs1)c1cccs1	1.2	17	22	1	-5
COC(=O)c1cccc(NC(=O)Cn2nnc3ccccc32)c1	1.2	15	2	-13	-7
COc1ccc(Nc2ncnc3c2cnn3-c2cccc(C)c2)cc1OC	1.1	4	-9	7	-3
COc1ccc2nc(NC(=O)C3COc4ccccc4O3)sc2c1 (centres undefined)	0.9	-37	2	9	22
O=S(=O)(NCc1ccncc1)c1ccc(Br)s1	0.9	42*	94*	-65	-83
Cc1cc(C)n2nc(SC3CCCCN(C(=O)c4ccc(F)cc4)C3=O)nc2n1 (centres undefined)	1	8	-3	4	0
COc1ccc(S(=O)(=O)Cc2ccc(C(=O)N3CCN(c4cccc(C)c4)C(C)C3)o2)cc1 (centres undefined)	0.5	9	90*	55*	28
COC(=O)c1cccc(NS(=O)(=O)c2ccc(OC)cc2)c1C	1.2	/	/	/	/
CCc1nc2cc(Cl)c(Cl)cc2[nH]1	1.2	3	-2	-20	-8
Cc1cc(C(=O)Nc2sc3c(c2C#N)CCCC3)no1	1.2	-33	18	41	71*
CCc1c(C)nc(SCC(=O)CC(=O)OC(C)C)c(C#N)c1C	1.2	21	5	-1	-7
CC(C)OC(=O)CCc1nc2ccccc2[nH]c1=O	1	12	1	-6	-4
Cc1cccc(N2C(=O)CSC2c2cccnc2)c1 (centres undefined)	1	/	/	/	/
CCOc1ccc2nc(-c3ccccc3)[nH]c2c1	0.6	-32	76*	67*	27
CCCN1CCN(c2ncnc3c2nnn3Cc2ccccc2)CC1	1.1	7	63*	21	33
c1csc(CSc2nc3ccccc3s2)c1	1.7	12	-1	45	52*
CCOc1ccc(S(=O)(=O)Nc2cc(OC)ccc2OC)cc1	0.6	33	96*	-17	-28
Cc1ccc(-n2nc(C)c(C3C(C#N)=C(N)OC4=C3C(=O)CC(C)(C)C4)c2Cl)cc1 (centres undefined)	1	12	2	30	57*
COc1ccc(C2=NOC(C(=O)NCc3ccccc3)C2)cc1 (centres undefined)	1.2	23	45*	18	28
CN(C)C(=O)CSc1nnc2sc3ccccc3n12	1.1	1	6	-2	4
O=C(CCCSc1nc(-c2ccco2)cc(C(F)(F)F)n1)Nc1ccc2c(c1)OCO2	1.4	8	0	6	10
SMILES	MT1-MMP txn act	HEK293 NFkB inh	Jurkat viability	RORa activator	SF1 activator
COC(=O)c1ccc(C(NC(=O)OCc2ccccc2)/C(C)=C/[C@@H](C)C(=O)N[C@@H](CO)Cc2ccccc2)cc1 (some centres undefined)	1.1	/	/	/	/
CCCCn1c2c(c(=N)c3c1CCC3)CCC2	1	10	69*	-4	-5
Brc1ccc(-c2nc(-c3cccnc3)no2)o1	1.4	-4	-9	28	66*
Cc1cc(N2CCN(c3nc4ccccc4s3)CC2)n2ncnc2n1	0.8	25	83*	-75	-55
O=C(NC1c2ccccc2-c2ccccc21)N1CCCCC1	1.2	43*	4	27	-15
CCOC(=O)CSc1nc2c(c(-c3ccc(C)o3)c1C#N)CCCC2	1	7	0	10	-15
Cc1ccc(C(=O)Nc2sc3c(c2C#N)CCCCC3)cc1C	2.3*	/	/	/	/
c1ccc(OCCOc2ncnc3ccccc23)cc1	1.5	-18	-8	38	50*
CC(C)(C)c1ccc(-c2conc2N)cc1	1	-9	13	23	52*

High-throughput results as filed in PubChem.
